MT1-MMP act inh = blockers of MT1-MMP proenzyme processing, primary screen, HT1080 RFP-PRO-GFP cells, GFP/RFP fluorescence. Matrix metalloproteinase-14 (Homo sapiens), P50281. GFP/RFP ratio change, % at 20 µM. actives 0.061% (n = 360,000). GFP/RFP ratio fluorescence, overnight; percent of plate control window, DMSO zero;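 active means GFP/RFP ratio change of at least 30% with cell ATP level not reduced by more than half and red fluorescence within 50% of control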
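Assay system: HT1080 RFP-PRO-GFP cells. Benchmarks: DMSO vehicle wells and RFP-L50D-GFP reporter cell wells. Times: overnight cell settling, then overnight compound exposure, 37 °C, 5% CO2. Compound: 20 µM single dose, 1% DMSO. Read-out basis: GFP/RFP fluorescence ratio.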
SKN-1 inh = suppressors of acrylamide-induced Pgst-4::GFP reporter in worms, primary screen, SKN-1 inhibitor project, whole organism, uHTS, GFP/RFP fluorescence ratio, strain VP596; C. elegans VP596 Pgst-4::GFP/RFP ratio, 24 h; inhibition, % at 21.8 µM; actives 0.49% (n = 360,000);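 active means interference check ratio from 0.5 to 1.5 plus GFP to RFP signal ratio inhibition reaching or exceeding a fixed threshold, cut at about 30% in these data, passing the limit was not always enough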
Tn6 DDE FP = inhibitors of Tn6 peptide binding to fibrin DD(E), primary screen, biochemical, fluorescence polarization, human fibrin, Tn6 probe; Fibrinogen beta chain (Homo sapiens), P02675; Fibrin DD(E) TRITC-Tn6 fluorescence polarization displacement; inhibition, % at 8.3 µM; actives 0.21% (n = 370,000);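 active means inhibition above a per-campaign cutoff: mean of compounds within control limits plus 3 SD, cut at about 15% in these data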;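 further: 0% = median of all compound wells on the plate and 100% = blocking peptide control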
Target sequence (P02675 whole entry, looked up): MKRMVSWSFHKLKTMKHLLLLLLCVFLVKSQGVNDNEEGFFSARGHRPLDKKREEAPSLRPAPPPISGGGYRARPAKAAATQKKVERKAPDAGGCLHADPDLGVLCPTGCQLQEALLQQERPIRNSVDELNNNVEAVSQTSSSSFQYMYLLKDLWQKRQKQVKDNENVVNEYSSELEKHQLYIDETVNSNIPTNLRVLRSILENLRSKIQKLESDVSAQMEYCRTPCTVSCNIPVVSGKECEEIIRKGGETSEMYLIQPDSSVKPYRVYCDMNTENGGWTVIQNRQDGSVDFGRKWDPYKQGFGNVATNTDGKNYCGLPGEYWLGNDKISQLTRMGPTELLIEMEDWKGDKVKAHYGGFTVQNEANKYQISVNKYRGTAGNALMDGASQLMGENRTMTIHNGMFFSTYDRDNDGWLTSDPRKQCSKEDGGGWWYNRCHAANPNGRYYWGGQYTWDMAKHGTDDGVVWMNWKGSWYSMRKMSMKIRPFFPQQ
proKLK7 act = proKLK7 zymogen activators, primary screen, biochemical, fluorescence intensity | AID 652039, 2013 | purified proKLK7, EDANS-DABCYL substrate fluorescence; 100% is mature enzyme control, 0% vehicle | actives 0.9% (n = 370,000) | Kallikrein-7 (Homo sapiens), P49862 | activation, % at 7 µM;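 active means activation above the mean of all tested compounds plus 3 SD, computed per campaign excluding outliers beyond control limits, cut at about 13% in these data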
Target sequence (P49862 whole entry, looked up): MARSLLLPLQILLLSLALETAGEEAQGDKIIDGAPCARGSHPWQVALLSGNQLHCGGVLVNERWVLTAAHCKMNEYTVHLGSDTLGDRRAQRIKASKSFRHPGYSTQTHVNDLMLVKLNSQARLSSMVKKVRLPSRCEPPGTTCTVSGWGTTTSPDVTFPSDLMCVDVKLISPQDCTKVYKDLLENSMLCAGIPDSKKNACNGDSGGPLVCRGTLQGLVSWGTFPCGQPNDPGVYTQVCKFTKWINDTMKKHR
DDE Tn7 FP inh = inhibitors of Tn7 peptide binding to fibrin DD(E), primary screen, biochemical, fluorescence polarization, human fibrin, Tn7 probe; Fibrinogen beta chain (Homo sapiens), P02675; inhibition, % at 8.3 µM; actives 0.13% (n = 370,000); AID 720508, 2013; FP displacement of FITC-Tn7 peptide from fibrin DD(E); 0% = median of compound wells per plate;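 active means inhibition above the mean of compounds falling within the control limits plus 3 SD of them, cut at about 14% in these data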;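 further: 0% = plate median of compound wells and 100% = 10 µM Aha-Tn7 peptide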
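Assay system: Human clot-derived fibrin DD(E) complex | Buffer or medium: Tris/NaCl/CaCl2 buffer, pH 7.8 | Repeats: One replicate per compound | Benchmarks: Aha-Tn7 high control | Measure: % inhibition scaled between sample-field median and high-control FP | Schedule: 10 min plus 3 h, room temperature | Signal: Fluorescence polarization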
Neddylation inh = inhibitors of cullin neddylation, primary screen, biochemical, TR-FRET, uHTS, NAE and Ubc12 | calls only at 25 µM | actives 0.58% (n = 360,000) | AID 651699, 2012; in the data active means inhibition above about 36%
proKLK7 act conf = proKLK7 zymogen activators, confirmation, biochemical, fluorescence intensity, triplicate; purified proKLK7, EDANS-DABCYL substrate fluorescence; scaled: vehicle 0, mature enzyme 100; shares compounds with proKLK7 act; activation, % at 7 µM; actives 68% (n = 3,200);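 active means activation, as change over the incubation, above the mean of all tested compounds plus 3 SD, cut at about 13% in these data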
EDANS-DABCYL int = EDANS-DABCYL substrate optical interference, artefact control for kallikrein-7 zymogen activator project, biochemical, fluorescence intensity, high throughput. shares compounds with proKLK7 act. no enzyme, 4 h; solvent 0%, active enzyme control 100%. activation, % at 7 µM. actives 80% (n = 3,200);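 active means activation above the all-compound mean plus 3 SD, ignoring values outside control-based bounds, cut at about 4.8% in these data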;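 further: value is the 4 h activation minus the activation read at time zero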
The depositor's hits bear a star; i = inactive; . = no result shown; ! = a repeat was not active. In the library only some 2.2% were active in any assay of this set; here they are far more common.

SMILES | MT1-MMP act inh | SKN-1 inh | Tn6 DDE FP | proKLK7 act | DDE Tn7 FP inh | Neddylation inh | proKLK7 act conf | EDANS-DABCYL int
O=C1CCC(N2C(=O)c3ccccc3C2=O)C(=O)N1 (stereo not drawn) | 0.0 | -13.3 | 0.3 | 0.7 | -2.3 | i | . | .
CCOC(=O)c1cc2c(=O)n3cccc(C)c3nc2n(CC2CCCO2)c1=NC(C)=O (stereo not drawn) | 1.2 | 5.8 | -4.6 | 15.0*! | -6.2 | . | 6.1 | 7.0*
COc1ccc(-c2coc3cc(O)c(OC)cc3c2=O)cc1 | 4.8 | 18.6 | -0.3 | 13.1* | 4.8 | . | 66.7* | 54.2*
COc1cc(/C=C/c2sc3ccccc3[n+]2CCCS(=O)(=O)[O-])ccc1O | 23.8 | 66.2 | -25.8 | 2.4 | -19.7 | i | . | .
CCOC(=O)NN1C(=O)c2ccccc2NC1c1cccs1 (stereo not drawn) | -3.5 | 3.5 | -2.8 | 13.9* | 4.1 | . | 16.5* | 14.8*
COc1ccc(-n2c(O)c(/C=N/NS(=O)(=O)c3ccc(C)c([N+](=O)[O-])c3)c3ccccc3c2=O)cc1OC | -44.6 | 9.7 | -6.5 | 15.1* | -0.8 | i | 40.8* | 43.6*
CCOC(=O)CC(=O)CSc1nc(-c2cccnc2)ccc1C#N | -11.5 | 3.1 | -3.0 | 83.8* | -2.6 | . | 286.4* | 286.2*
CCOC(=O)c1cc(-c2cc3ccccc3o2)nc2c1c(=O)[nH]c(=O)n2CCOC | 2.1 | 5.7 | 4.6 | 18.7* | -0.8 | i | -447.3 | -483.8
OCc1ccc(-c2cncc3nccn23)cc1 | 1.7 | 11.8 | -2.3 | 22.6* | -2.8 | . | 26.8* | 26.9*
CC1CCC2(CC1)NC(=O)N(CC(=O)Nc1ccc(N3CCCCC3)cc1)C2=O (stereo not drawn) | 2.8 | 3.8 | -1.4 | -0.1 | 4.4 | i | . | .
COc1cc2c(cc1OC)C(C)=NC1(CCCCC1)C2 | 2.8 | 19.5 | 4.0 | 101.0* | 3.4 | . | 61.1* | 65.6*
COC(=O)CC(=O)CSc1nc(C)cc(C)c1C#N | 6.2 | -22.6 | -0.6 | 20.4* | -0.2 | . | 93.0* | 91.3*
COc1ccccc1N1CCN(C(c2cccs2)C(C)NC(=O)c2ccncc2)CC1 (stereo not drawn) | -1.6 | 6.3 | 2.6 | 295.8* | 3.1 | i | -0.4 | 0.9
Clc1ccc(N/N=C/c2cccnc2)cc1 | -0.2 | 8.0 | 6.1 | -0.1 | -0.2 | i | . | .
CC(C)NC(=O)c1ccc(C(C)C)cc1 | -4.9 | 4.8 | 0.8 | 0.4 | -1.2 | i | . | .
Cc1cc(C)nc(NS(=O)(=O)c2ccc(NC(=O)c3ccccc3Br)cc2)n1 | 3.9 | 25.1 | 0.0 | -0.1 | -2.5 | i | . | .
CCN1CCN(Cc2c(O)c(Cl)cc3c(C)cc(=O)oc23)CC1 | 4.2 | 6.7 | 11.8 | 70.7* | 5.5 | . | 81.3* | 79.6*
CCOc1ccc(Cn2c(O)cc(=O)[nH]c2=O)cc1 | -12.2 | -2.7 | -0.1 | 0.0 | -2.2 | i | . | .
COc1cccc(C(=O)Nc2cc(-c3cn4cccnc4n3)ccc2C)c1 | 3.8 | 10.3 | 6.1 | 30.7* | 2.2 | . | 12.3 | -1.6
Cc1c(CCC(=O)NCCCN2CCCC2=O)c(=O)oc2cc(O)ccc12 | 2.8 | -11.1 | 0.9 | 72.9* | 4.3 | . | 64.8* | 83.7*
CCCCN(C)C(=O)c1cc2cc3cc(OC)ccc3nc2o1 | 5.9 | 8.0 | -6.1 | 1.1 | 3.8 | . | . | .
CC(O)(CS(=O)(=O)Cc1ccc(Cl)cc1)C(=O)Nc1cccc(C(F)(F)F)c1 (stereo not drawn) | 10.1 | 7.2 | . | . | . | i | . | .
OCCCCc1nccc2c1[nH]c1ccccc12 | 3.1 | 24.1 | -2.1 | 35.5* | -3.1 | . | 29.3* | 37.0*
COc1ccc(-c2cc(C(F)F)n3ncc(C(=O)N4CCN(C)CC4)c3n2)cc1 | 2.1 | 13.8 | 0.1 | 15.3* | 1.4 | . | -4.0 | -12.8
Cc1nn(Cc2ccccc2)c(N)c1-c1ccccc1 | 5.8 | 22.3 | -2.7 | 0.0 | -2.8 | i | . | .
SMILES | MT1-MMP act inh | SKN-1 inh | Tn6 DDE FP | proKLK7 act | DDE Tn7 FP inh | Neddylation inh | proKLK7 act conf | EDANS-DABCYL int
O=c1ccc2ccc(O[C@@H]3O[C@H](CO)[C@@H](O)[C@H](O)[C@H]3O)c(O)c2o1 | 0.1 | -8.1 | -7.3 | -0.2 | 0.1 | i | . | .
CN1CCN(Cc2c(O)ccc3c(-c4ccccc4)cc(=O)oc23)CC1 | -2.8 | 3.1 | 4.5 | 17.0* | 2.0 | . | 5.4 | 3.8
CCOC(=O)CSc1nc(N)c(C#N)c(-c2ccc(OC)cc2)c1C#N | 1.4 | 8.8 | -5.2 | -3.1 | -0.8 | i | . | .
CC(=O)Nc1c(-c2ccccc2)nc2ncccn12 | 0.9 | 2.5 | 11.6 | 22.1* | 1.1 | . | 60.1* | 57.1*
CC(C)(C)CC(=O)Nc1cccc(-c2cn3cccnc3n2)c1 | 2.4 | 4.8 | 2.0 | 24.6* | 2.1 | . | 15.7* | 18.6*
COC(=O)CSc1nc2ccc(C)cc2cc1C#N | -21.2 | -7.4 | -4.5 | 7.1 | -2.7 | i | . | .
N/C(=N\NC(=O)c1ccccc1)c1cc2ccccc2oc1=O | 13.2 | -3.6 | -3.4 | -0.7 | -7.0 | i | . | .
COc1cccc(C=Nc2ccccc2C(=O)Nc2nccs2)c1OC | -4.3 | -3.8 | -12.4 | 25.4* | 6.7 | i | -64.7 | -48.7
CCCCn1c(N)c(N(CC(C)C)C(=O)COC(=O)c2ccccc2NCCO)c(=O)[nH]c1=O | 5.3 | 4.0 | 2.5 | 21.9* | 0.9 | . | 21.1* | 26.7*
CCC1CCCCN1C(=O)CSc1nnc(CNC(=O)c2cc(OC)c(OC)c(OC)c2)o1 (stereo not drawn) | 3.3 | 5.0 | -6.9 | -0.2 | -1.6 | i | . | .
COc1cc(NC(=O)c2c(F)cccc2F)c(Cl)cc1Cl | -0.3 | 9.6 | 3.0 | 20.8* | 4.5 | i | 28.2* | 27.1*
CCOC(=O)C(CCCOc1cccc(OC)c1)C(=O)OCC | 3.8 | 12.7 | 10.0 | 0.3 | 4.5 | i | . | .
CNC(=O)COc1ccccc1C(=O)Nc1ccc2c(c1)oc1ccccc12 | -1.7 | -25.3 | -5.7 | 54.7* | -5.7 | i | -74.5 | -111.4

High-throughput results: PubChem, several laboratories
